An excerpt weighted towards active compounds, which were near 1.2% of everything screened.
CAL PDZ FP-1 = CAL PDZ (human) peptide binding inhibition; inhibition, % at 24.9 µM; purified CAL PDZ, TMR-peptide fluorescence polarization, 1 h; AID 602252; Q9HD26; actives 0.92% (n = 300,000);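 active = mean inhibition of at least 30% with at least half of replicates also reaching 30%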
CAL PDZ FP-2 = blocks peptide binding to human CAL PDZ domain. inhibition, % at 20 µM. actives 0.02% (n = 330,000). AID 504414. purified CAL PDZ, TMR-peptide fluorescence polarization, 1 h;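 active = highest replicate inhibition of at least 40%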
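Material – purified CerCALP PDZ construct · Detection – FP readout, S and P plane fluorescence · Measure – percent inhibition from loss of millipolarization · Controls – unlabelled peptide for full inhibition, DMSO wells as neutral · Probe or stimulus – TMR-labelled reporter peptide T*-PRC34 bound in PDZ groove · Times – 1 h at RT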
ARNT TACC3 PPI = ARNT/TACC3 interaction disruption; AlphaScreen His-ARNT PAS-B/GST-TACC3 binding, luminescence; TACC3 fragment carries E629A point mutation; inhibition, % at 9.99 µM; actives 0.66% (n = 390,000);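 active = mean inhibition of replicates at least 50% and at least half of replicates each reaching 50%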
Hits are given with their value; n = inactive; x = no result given.

SMILES	CAL PDZ FP-1	CAL PDZ FP-2	ARNT TACC3 PPI
C=CCn1cc(/C=N/N2C(=O)C3C4C=CC(C4)C3C2=O)c2ccccc21 (stereo not given)	n	n	n
CC(C)(C)[C@H]1COC(=O)CCCC/C=C\C[C@H](CC(=O)N(CCO)Cc2ccccc2)C(=O)N1	105.9	n	n
C[C@@H]1CN([C@H](C)CO)S(=O)(=O)c2ccc(-c3ccccc3)cc2O[C@H]1CN(C)C(=O)Nc1ccccc1F	x	x	n
Cc1cc(C)nc(Nc2n[nH]c(-c3ccccc3Cl)n2)n1	38	n	n
COc1ccc(CCC(=O)Nc2ncc(C)s2)cc1OC	50	n	n
C[C@H](CO)N1C[C@H](C)[C@@H](CN(C)C(=O)NC2CCCCC2)OCCCC[C@H](C)Oc2ccc(NS(=O)(=O)c3cccs3)cc2C1=O	x	x	n
C[C@@H]1CN([C@H](C)CO)C(=O)c2cc(NC(=O)Cn3cnnn3)ccc2O[C@@H]1CN(C)Cc1ccc(Cl)c(Cl)c1	x	x	n
C[C@H]1CN([C@@H](C)CO)C(=O)c2cccc(NC(=O)Nc3ccc(F)cc3)c2O[C@H]1CN(C)C(=O)Nc1ccc2c(c1)OCO2	x	x	n
CC(=O)NC(c1cccc([N+](=O)[O-])c1)c1ccc2cccnc2c1O (stereo not given)	n	n	n
C[C@@H]1CCCCO[C@@H](CN(C)C(=O)Nc2ccc3c(c2)OCO3)[C@H](C)CN([C@H](C)CO)C(=O)c2cc(NS(=O)(=O)c3ccccc3)ccc2O1	x	x	n
O=C(Nc1ccc2ccccc2c1)c1ccccc1F	x	n	n
CN(CCCC1CCCC1)C(=O)CC1C(=O)NCCN1Cc1ccc(F)cc1 (stereo not given)	40.8	n	n
C[C@@H]1CN([C@H](C)CO)C(=O)Cc2cc(NS(=O)(=O)c3cn(C)cn3)ccc2O[C@H]1CN(C)CC1CC1	x	x	n
Cc1[nH]c2ccccc2c1/C=N/Nc1nc2ccccc2[nH]1	x	n	45.4
O=C(NC(=S)NNC(=O)c1ccccc1O)c1ccc([N+](=O)[O-])cc1	n	n	n
O=Cc1ccc(-n2cccn2)cc1	n	n	n
Cc1cc(C)c(S(=O)(=O)N(C)CC(=O)NCCN2CCOCC2)c(C)c1	31.0	n	n
C[C@@H]1CN([C@@H](C)CO)C(=O)c2cc(NC(=O)Cc3cn(C)c4ccccc34)ccc2O[C@@H]1CN(C)Cc1ccc(C(=O)O)cc1	x	x	n
Cc1nnsc1C(=O)N1CCCC(N2CCN(c3ccc(F)cc3)CC2)C1 (stereo not given)	n	n	n
O=C(NNc1ncccc1-n1cccc1)c1ccc(Cl)cc1	n	n	n
O=C(Nc1ccccc1)c1ccc2snnc2c1	78	n	n
O=C(NC(=S)NNC(=O)c1ccccc1O)c1ccc(F)cc1	n	n	19
C[C@@H]1CN([C@@H](C)CO)C(=O)c2cc(NC(=O)CCC(F)(F)F)ccc2O[C@@H](C)CCCCO[C@H]1CN(C)C(=O)Nc1cccc2ccccc12	x	x	n
O=C(CN1CCN(c2ccccc2)CC1)N1CCc2ccccc21	n	n	n
N#Cc1c(NCc2ccccc2)ccnc1Cl	40.5	n	n
SMILES	CAL PDZ FP-1	CAL PDZ FP-2	ARNT TACC3 PPI
CCCC#Cc1ccc2c(c1)O[C@H](CN(C)C(=O)C1CC1)[C@H](C)CN([C@H](C)CO)S2(=O)=O	x	x	50
O=S(=O)(N[C@H](CO)c1ccccc1)c1ccc(Br)cc1F	n	n	n
Cc1ccc(NC(=S)N(CCN2CCOCC2)Cc2cc3cc4c(cc3[nH]c2=O)OCCO4)cc1	n	n	n
O=C(NC1Cc2ccccc2C1)[C@H]1[C@H](CO)[C@H]2Cn3c(cccc3=O)[C@H]2N1C(=O)C1CC1	x	x	n
CN(C)C(=O)c1cccc(-c2ccc3c(c2)[C@@H]2[C@@H](CCN2S(=O)(=O)c2cn(C)cn2)[C@H](CO)N3)c1	x	x	n
Cc1cccc(C)c1NC(=O)CN	n	n	n
CC(C)(C)CC(=O)N1CCN(Cc2ccc3c(c2)OCO3)CC1	38	n	n
O=c1c2c(-c3ccc([N+](=O)[O-])cc3)ccnc2[nH]n1-c1ccccc1	n	x	n
C[C@H]1CN([C@@H](C)CO)C(=O)c2cccc(NS(=O)(=O)c3ccccc3)c2O[C@H]1CN(C)Cc1ccc(Oc2ccccc2)cc1	x	x	n
O=[N+]([O-])c1cccc(CP(=O)(c2ccccc2)c2ccccc2)c1	60.2	n	x
CN1c2ccc(-c3cccc(C#N)c3)cc2[C@H]2[C@H](CCN2C(=O)NC2CCCCC2)[C@@H]1CO	x	x	n
O=C1C2C3c4ccccc4C(c4ccccc43)C2C(=O)N1Cc1ccco1 (stereo not given)	n	n	n
C[C@@H]1CN([C@@H](C)CO)C(=O)c2cc(NC(=O)Cc3ccccc3)ccc2O[C@@H]1CN(C)C(=O)Nc1cccc2ccccc12	x	x	n
O=C(C[C@@H]1CC[C@@H](NC(=O)Nc2cccc(F)c2)[C@@H](CO)O1)NCC1CC1	x	x	n
O=C(COc1ccc2c(c1)OCO2)Nc1nccs1	53	n	n
CN(C)CC(=O)N[C@H]1CC[C@H](CCNC(=O)Nc2ccc(F)cc2)O[C@@H]1CO	x	x	n
O=C(O)c1ccccc1-c1ccc(/C=c2\sc3nc4cc(Br)cnc4n3c2=O)o1	n	n	50
CSCCC1COC(c2cccs2)=N1 (stereo not given)	31.0	n	n
CN1CCN(C(=O)[C@@H]2[C@@H](CO)[C@@H]3Cn4c(ccc(C5=CCCCC5)c4=O)[C@H]2N3S(C)(=O)=O)CC1	x	x	n
CSc1nnc(-c2cccs2)n1C	n	x	n
CCc1ccc(/C=C2/Sc3ccccc3N(CC(=O)NCC3CCCO3)C2=O)cc1 (stereo not given)	n	n	x
CCNC(=O)C[C@@H]1CC[C@@H]2[C@H](COc3ccc(NC(=O)C4CCOCC4)cc3C(=O)N2C)O1	x	x	n
CC=Cc1ccc2n(c1=O)C[C@H]1[C@H](CO)[C@@H](C(=O)N3CCC(Cc4ccccc4)CC3)N(C)[C@@H]21 (mixture of isomers)	x	x	n
CN(C)C(=O)C[C@H]1CC[C@H]2[C@@H](COC[C@H](O)CN2Cc2ccc(C(F)(F)F)cc2)O1	x	x	n
C[C@H](NC(=O)C[C@H]1CC[C@@H]2[C@H](COC[C@H](O)CN2C(=O)Nc2ccccc2)O1)c1ccccc1	x	x	n
SMILES	CAL PDZ FP-1	CAL PDZ FP-2	ARNT TACC3 PPI
O=C(CCCc1ccccc1)Nc1ccccc1[N+](=O)[O-]	n	n	n
COc1ccc(NC(=O)C2CCN(S(=O)(=O)c3ccc(OC)c(OC)c3)CC2)c(OC)c1	n	n	n
Cc1cc(N=Cc2c(O)n(-c3ccc4c(c3)OCO4)c(=O)c3ccccc23)ccn1	35	n	n
O=C(CCN1CCN(c2ccccc2)CC1)NNC(=S)Nc1ccccc1Cl	41.2	n	n
O=C(O)c1cc(O)c2c(c1)[C@@H]([C@H]1c3cc(C(=O)O)cc(O)c3C(=O)c3c(O[C@@H]4O[C@H](CO)[C@@H](O)[C@H](O)[C@H]4O)cccc31)c1cccc(OC3O[C@H](CO)[C@@H](O)[C@H](O)[C@H]3O)c1C2=O (stereo not given in full)	37	n	n
COc1ccc(S(=O)(=O)Nc2ccc3c(c2)CC(=O)N([C@@H](C)CO)C[C@H](C)[C@@H](CN(C)Cc2ccc(C(F)(F)F)cc2)O3)cc1	x	x	n
CCOc1ccc(NC(=O)c2ccc(N3CC4CC(C3)c3cccc(=O)n3C4)c(NC(=O)c3ccncc3)c2)cc1 (stereo not given)	n	n	n
CC(=O)N(C)C[C@H]1Oc2ncc(C#Cc3ccccc3)cc2C(=O)N([C@H](C)CO)C[C@H]1C	x	x	n
Cc1ccnc2c1ccc1cccnc12	n	n	63
C[C@@H]1CN([C@H](C)CO)C(=O)c2cccc(NC(=O)C3CCCCC3)c2O[C@H]1CN(C)C(=O)Nc1ccc2c(c1)OCO2	x	x	n
C[C@@H]1CN([C@H](C)CO)C(=O)c2cc(NC(=O)Cc3ccccc3)ccc2O[C@@H](C)CCCCO[C@@H]1CN(C)S(C)(=O)=O	x	x	n
